# From ChEMBL document CHEMBL4177542, “A New Combination of a Pleuromutilin Derivative and Doxycycline for Treatment of Multidrug-Resistant Acinetobacter baumannii” (J Med Chem, 2017)
# How the values were obtained:
# [1] = test system: Acinetobacter baumannii; test: Antibacterial activity against Acinetobacter baumannii ATCC 19606 infected in C57BL/6 mouse assessed as survival rate at 4 mg/kg, ip administered as single dose measured for 5 days (reference value: <20%); type: functional; settings: ATCC 19606 = CIP 70.34 = JCM 6841, ip, 120 h
# Procedure, shortened: (§1)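 C57BL/6 mice (n = 5 per group; 4 untreated controls) infected intraperitoneally with A. baumannii ATCC19606 grown at 37 °C and collected by centrifugation, at a dose giving 75% death. Single intraperitoneal dose (2 to 60 mg/kg) given 1 h after infection. Mice monitored for 5 days, with death as the end point; survival rate recorded.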
# [2] = test system: Escherichia coli; test: Synergistic antibacterial activity against Escherichia coli ATCC 10798 at 35:1 compound to doxycycline ratio after 48 hrs by resazurin dye based microdilution broth checkerboard method; type: functional; settings: ATCC 10798, 48 h
# Procedure, shortened: (§2)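 Checkerboard broth microdilution of drug pairs in tryptic soy broth on mid-log cultures (OD 0.5), 48 h at 37 °C. Growth read by resazurin (pink growth, blue no growth). MBC is blue retained over 4 h, CFU plating where needed. ΣFIC = C_A/MIC_A + C_B/MIC_B, taken at the growth/no-growth interface wells; ΣFIC <0.5 counts as synergy.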
# [3] = test system: Pseudomonas aeruginosa; test: Bactericidal activity against Pseudomonas aeruginosa ATCC 27853 after 48 hrs by resazurin dye based microdilution method; type: functional; settings: ATCC 27853, 48 h, read-out: MBC99.9
# Procedure, shortened: (§3)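 Broth microdilution in tryptic soy broth. Mid-log cultures (OD600 0.5) treated with serial dilutions from a DMSO stock (1 mg per 100 μL) for 48 h at 37 °C. Resazurin (stock 0.02%) then added for 1 h at 37 °C. MIC is the lowest concentration staying blue; MBC is blue retained over 4 h (99.9% kill), with CFU plating when needed.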
# [4] = test system: Acinetobacter baumannii; test: Synergistic antibacterial activity against Acinetobacter baumannii ATCC 19606 at 35:1 compound to doxycycline ratio after 48 hrs by resazurin dye based microdilution broth checkerboard method; type: functional; settings: ATCC 19606 = CIP 70.34 = JCM 6841, 48 h
# Procedure, shortened: (§4)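 Microdilution broth checkerboard of the compound combined with doxycycline, using the resazurin broth method (48 h, 37 °C, blue = no growth). ΣFIC = C_A/MIC_A + C_B/MIC_B, taken at the growth–no growth interface wells; ΣFIC below 0.5 is scored as synergy. MBC for the fixed-ratio combinations read as the 4 h resazurin endpoint.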
# [5] = test system: Acinetobacter baumannii; test: Synergistic antibacterial activity against Acinetobacter baumannii ATCC 19606 at 2:1 compound to doxycycline ratio after 48 hrs by resazurin dye based microdilution broth checkerboard method; type: functional; settings: ATCC 19606 = CIP 70.34 = JCM 6841, 48 h; procedure, shortened: as §2
# [6] = test system: Klebsiella pneumoniae; test: Growth inhibition of Klebsiella pneumoniae ATCC 8047 after 48 hrs by resazurin dye based microdilution method; type: functional; settings: ATCC 8047, 48 h; procedure, shortened: as §3
# [7] = test system: Mycobacterium tuberculosis; test: Bactericidal activity against Mycobacterium tuberculosis H37Rv after 48 hrs by resazurin dye based microdilution method; type: functional; settings: read-out: MBC99.9
# [8] = test system: Escherichia coli; test: Synergistic bactericidal activity against Escherichia coli ATCC 10798 at 60:1 compound to doxycycline ratio after 48 hrs by resazurin dye based microdilution broth checkerboard method; type: functional; settings: ATCC 10798, 48 h, read-out: MBC99.9; procedure, shortened: as §2
# [9] = test system: Acinetobacter baumannii; test: Synergistic antibacterial activity against Acinetobacter baumannii ATCC 19606 infected in C57BL/6 mouse assessed as survival rate at compound to doxycycline ratio of 35:1 at 60 mg/kg, ip administered as single dose measured for 5 days (reference value: <20%); type: functional; settings: ATCC 19606 = CIP 70.34 = JCM 6841, ip, 120 h; procedure, shortened: as §1
# [10] = test system: Acinetobacter baumannii; test: Potentiation of doxycycline-induced antimicrobial activity against Acinetobacter baumannii ATCC 19606 at 0.20 ug/ml in presence of 0.05 ug/ml doxycycline by microdilution broth checkerboard method; type: functional, ATCC 19606 = CIP 70.34 = JCM 6841
# Procedure, shortened: (§5)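 A. baumannii ATCC 19606 in a broth microdilution checkerboard with doxycycline, 96 concentration combinations. ΣFIC = C_A/MIC_A + C_B/MIC_B, taken for wells at the growth/no-growth interface; ΣFIC <0.5 counts as synergy.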
# [11] = Solubility of the compound in water at 10 mg after 24 hrs by HPLC based shake flask method; type: physicochemical
# [12] = test system: Acinetobacter baumannii; test: Antibacterial activity against Acinetobacter baumannii ATCC 19606 infected in C57BL/6 mouse assessed as survival rate at 20 mg/kg, ip administered as single dose measured for 5 days (reference value: <20%); type: functional; settings: ATCC 19606 = CIP 70.34 = JCM 6841, ip, 120 h; procedure, shortened: as §1
# [13] = test system: Acinetobacter baumannii; test: Synergistic antibacterial activity against multidrug-resistant Acinetobacter baumannii ATCC […] at 35:1 compound to doxycycline ratio after 48 hrs by resazurin dye based microdilution broth checkerboard method; type: functional; settings: ATCC BAA 18002, 48 h; procedure, shortened: as §4
# [14] = test system: Acinetobacter baumannii; test: Synergistic bactericidal activity against Acinetobacter baumannii ATCC 19606 at 2:1 compound to doxycycline ratio after 48 hrs by resazurin dye based microdilution broth checkerboard method; type: functional; settings: ATCC 19606 = CIP 70.34 = JCM 6841, 48 h, read-out: MBC99.9; procedure, shortened: as §2
# [15] = test system: Acinetobacter baumannii; test: Synergistic antibacterial activity against multidrug-resistant Acinetobacter baumannii ATCC […] at 60:1 compound to doxycycline ratio after 48 hrs by resazurin dye based microdilution broth checkerboard method; type: functional; settings: ATCC BAA 18002, 48 h; procedure, shortened: as §4
# [16] = test system: Acinetobacter baumannii; test: Synergistic bactericidal activity against Acinetobacter baumannii ATCC 19606 at 60:1 compound to doxycycline ratio after 48 hrs by resazurin dye based microdilution broth checkerboard method; type: functional; settings: ATCC 19606 = CIP 70.34 = JCM 6841, 48 h, read-out: MBC99.9; procedure, shortened: as §2
# [17] = test system: Acinetobacter baumannii; test: Potentiation of doxycycline-induced antimicrobial activity against Acinetobacter baumannii ATCC 19606 at 0.40 ug/ml in presence of 0.05 ug/ml doxycycline by microdilution broth checkerboard method; type: functional, ATCC 19606 = CIP 70.34 = JCM 6841; procedure, shortened: as §5
# [18] = test system: Klebsiella pneumoniae; test: Synergistic bactericidal activity against Klebsiella pneumoniae ATCC 8047 at 35:1 compound to doxycycline ratio after 48 hrs by resazurin dye based microdilution broth checkerboard method; type: functional; settings: ATCC 8047, 48 h, read-out: MBC99.9; procedure, shortened: as §4
# [19] = test system: Pseudomonas aeruginosa; test: Synergistic bactericidal activity against Pseudomonas aeruginosa ATCC 27853 at 60:1 compound to doxycycline ratio after 48 hrs by resazurin dye based microdilution broth checkerboard method; type: functional; settings: ATCC 27853, 48 h, read-out: MBC99.9; procedure, shortened: as §2
# [20] = test system: Escherichia coli; test: Synergistic bactericidal activity against Escherichia coli ATCC 10798 at 2:1 compound to doxycycline ratio after 48 hrs by resazurin dye based microdilution broth checkerboard method; type: functional; settings: ATCC 10798, 48 h, read-out: MBC99.9; procedure, shortened: as §2
# [21] = test system: Acinetobacter baumannii; test: Synergistic antibacterial activity against Acinetobacter baumannii ATCC 19606 infected in C57BL/6 mouse assessed as survival rate at compound to doxycycline ratio of 35:1 at 4 mg/kg, ip administered as single dose measured for 5 days (reference value: <20%); type: functional; settings: ATCC 19606 = CIP 70.34 = JCM 6841, ip, 120 h; procedure, shortened: as §1
# [22] = test system: Acinetobacter baumannii; test: Synergistic antibacterial activity against Acinetobacter baumannii ATCC 19606 infected in C57BL/6 mouse assessed as survival rate at compound to doxycycline ratio of 35:1 at 2 mg/kg, ip administered as single dose measured for 5 days (reference value: <20%); type: functional; settings: ATCC 19606 = CIP 70.34 = JCM 6841, ip, 120 h; procedure, shortened: as §1
# [23] = test system: Acinetobacter baumannii; test: Bactericidal activity against Acinetobacter baumannii ATCC 19606 after 48 hrs by resazurin dye based microdilution method; type: functional; settings: ATCC 19606 = CIP 70.34 = JCM 6841, 48 h, read-out: MBC99.9
# Procedure, shortened: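 A. baumannii ATCC 19606 grown in tryptic soy broth, 37 °C with shaking, to mid-log (OD 0.5). Cultures treated with serial dilutions of inhibitor (DMSO stock 1 mg/100 μL), 48 h at 37 °C. Resazurin then added, 1 h at 37 °C with shaking. MIC is the lowest concentration staying blue; MBC is blue retained over 4 h, with CFU plating if needed (99.9% kill).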
compound,measurement,setting,value
C=C[C@]1(C)C[C@@H](OC(=O)CSC(C)(C)CNC(=O)[C@H](N)C(C)C)[C@]2(C)[C@H](C)CC[C@]3(CC[C@@H](O)[C@H]32)[C@@H](C)[C@@H]1O,survival at 4 mg/kg,[1],80%
same,MIC,[2],0.25 µg/mL
same,MBC,[3],> 25 µg/mL
same,MIC,[4],0.4 µg/mL
same,MIC,[5],0.5 µg/mL
same,MIC,[6],< 6.25 µg/mL
same,MBC,[7],6.25 µg/mL
same,MBC,[8],1.56 µg/mL
same,survival at 60 mg/kg,[9],100%
same,fractional inhibitory concentration index (FICI),[10],0.28
same,solubility,[11],Soluble
same,survival at 20 mg/kg,[12],100%
same,MIC,[13],1.56 µg/mL
same,MBC,[14],2 µg/mL
same,MIC,[15],1.56 µg/mL
same,MBC,[16],2 µg/mL
same,fractional inhibitory concentration index (FICI),[17],0.31
same,MBC,[18],1.56 µg/mL
same,MBC,[19],25 µg/mL
same,MBC,[20],1.56 µg/mL
same,survival at 4 mg/kg,[21],100%
same,survival at 2 mg/kg,[22],60%
same,MBC,[23],3.13 to 6.25 µg/mL
